The values below come from ChEMBL document CHEMBL3351634, “Novel sulfonamides bearing pyrrole and pyrrolopyrimidine moieties as carbonic anhydrase inhibitors: Synthesis, cytotoxic activity and molecular modeling” (Eur J Med Chem, 2014).

Test [1] relates to MCF7. Briefly: Cytotoxicity against human MCF7 cells after 48 hrs by sulforhodamine-B assay. The note with it: MCF7, 48 h.
Test [2] relates to MCF7. Briefly: Cytotoxicity against human MCF7 cells assessed as cell survival at 10 uM after 48 hrs by sulforhodamine-B assay. It counts as functional. The note with it: MCF7, 48 h, read-out: Survival. The method in brief: (§1)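 Cells plated at 10⁴ per well and left 24 h to attach, then exposed for 48 h at 37 °C under 5% CO₂, with triplicate wells per concentration. Cells were fixed, washed and stained 30 min with 0.4% (wt/vol) SRB in 1% acetic acid. Unbound dye was removed with four 1% acetic acid washes and bound stain recovered in Tris-EDTA. Colour was read on an ELISA reader and expressed as surviving fraction.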

The target in a further test is Carbonic anhydrase 9 (Homo sapiens, UniProt Q16790). Put plainly: Inhibition of human recombinant carbonic anhydrase 9 preincubated for 15 mins by stopped-flow CO2 hydrase assay.
For test [3], the system named is MCF7. Put plainly: Cytotoxicity against human MCF7 cells assessed as cell survival at 25 uM after 48 hrs by sulforhodamine-B assay. It counts as functional. Particulars: MCF7, 48 h, read-out: Survival. The method in brief:
as §1

In test [4] the test system is MCF7. Briefly: Cytotoxicity against human MCF7 cells assessed as cell survival at 50 uM after 48 hrs by sulforhodamine-B assay. The test is classed as functional. Particulars: MCF7, 48 h, read-out: Survival. The method in brief:
as §1

Test [5] deals with MCF7. Briefly: Cytotoxicity against human MCF7 cells assessed as cell survival at 100 uM after 48 hrs by sulforhodamine-B assay. It counts as functional. The note with it: MCF7, 48 h, read-out: Survival. The method in brief: as §1
In the next test the target is Carbonic anhydrase 1 (Homo sapiens, UniProt P00915). Put plainly: Inhibition of human recombinant carbonic anhydrase 1 preincubated for 15 mins by stopped-flow CO2 hydrase assay.
Another test has as its target Carbonic anhydrase 2 (Homo sapiens, UniProt P00918). Put plainly: Inhibition of human recombinant carbonic anhydrase 2 preincubated for 15 mins by stopped-flow CO2 hydrase assay.

Carbonic anhydrase 1, sequence (P00915 whole entry): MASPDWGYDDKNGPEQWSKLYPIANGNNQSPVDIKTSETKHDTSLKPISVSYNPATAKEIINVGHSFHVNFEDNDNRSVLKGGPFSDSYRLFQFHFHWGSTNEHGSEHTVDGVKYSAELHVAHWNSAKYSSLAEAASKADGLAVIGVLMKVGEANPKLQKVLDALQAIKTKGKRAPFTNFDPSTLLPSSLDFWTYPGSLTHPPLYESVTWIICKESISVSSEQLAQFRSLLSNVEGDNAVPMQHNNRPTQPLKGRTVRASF

`CC(=O)CC(=O)Nc1c(C#N)c(-c2ccc(Br)cc2)cn1-c1ccc(S(N)(=O)=O)cc1`: the IC50 in the test with MCF7 [1] worked out at 8.11 µM. The viability at 10 µM with MCF7 [2] is 29%. Besides, on Carbonic anhydrase 9, the inhibition constant (Ki) stood at 0.0055 µM. In the test with MCF7 [3], the viability at 25 µM was found to be 28.2%. The viability at 50 µM with MCF7 [4] is 28%. Moreover, the viability at 100 µM in the test on MCF7 [5] amounted to 29.1%.

In the test on MCF7 [1], `N#Cc1c(-c2ccc(Br)cc2)cn(-c2ccc(S(N)(=O)=O)cc2)c1NC(=S)Nc1ccc(Cl)cc1` came in with a 50% inhibitory concentration (IC50) of 8.12 µM. Also, the viability at 10 µM in the test on MCF7 [2] worked out at 28.8%. Also, the Ki at Carbonic anhydrase 9 was 0.0903 µM. In addition, the viability at 25 µM in the test on MCF7 [3] worked out at 25.7%. For the same compound, in the test on MCF7 [4], the viability at 50 µM turned out to be 26%. Also, the viability at 100 µM in the test on MCF7 [5] amounted to 29%.

Compound `N#Cc1c(-c2ccc(Br)cc2)cn(-c2ccc(S(N)(=O)=O)cc2)c1NC(=S)Nc1ccc(I)cc1` gave a half-maximal inhibitory concentration (IC50) with MCF7 [1] of 8.15 µM. Besides, the viability at 10 µM with MCF7 [2] was determined as 31.2%. The Ki at Carbonic anhydrase 9 turned out to be 0.46 µM. Besides, the viability at 25 µM in the test on MCF7 [3] stood at 29%. Moreover, the viability at 50 µM in the test on MCF7 [4] is 28.1%. The viability at 100 µM with MCF7 [5] came to 28.8%.

In the case of `N#Cc1c(-c2ccc(Br)cc2)cn(-c2ccc(S(N)(=O)=O)cc2)c1NC(=S)Nc1ccc(S(N)(=O)=O)cc1`, inhibition with MCF7 [1] was half-maximal at 8.13 µM (IC50). In addition, in the test on MCF7 [2], the viability at 10 µM was found to be 31.1%. The Ki on Carbonic anhydrase 9 is 0.0512 µM. For the same compound, in the test with MCF7 [3], the viability at 25 µM is 29.1%. The viability at 50 µM in the test on MCF7 [4] was determined as 25.5%. In addition, in the test with MCF7 [5], the viability at 100 µM turned out to be 27.6%.

`Nc1nc(=S)[nH]c2c1c(-c1ccc(Br)cc1)cn2-c1ccc(S(N)(=O)=O)cc1` gave a 50% inhibitory concentration (IC50) with MCF7 [1] of 6.46 µM. The viability at 10 µM in the test with MCF7 [2] came out at 23.1%. The inhibitory constant (Ki) at Carbonic anhydrase 9 worked out at 0.0429 µM. The viability at 25 µM with MCF7 [3] was determined as 25.5%. Moreover, the viability at 50 µM in the test on MCF7 [4] was determined as 19.9%. In addition, in the test on MCF7 [5], the viability at 100 µM worked out at 25%.

In the test with MCF7 [1], `N#Cc1c(-c2ccc(Br)cc2)cn(-c2ccc(S(N)(=O)=O)cc2)c1NC(=S)Nc1ccc([N+](=O)[O-])cc1` gave a half-inhibitory concentration (IC50) of 8.11 µM. Further, the viability at 10 µM in the test on MCF7 [2] stood at 28%. Also, the Ki at Carbonic anhydrase 9 was 0.0866 µM. Moreover, the viability at 25 µM in the test on MCF7 [3] was determined as 27.6%. In the test with MCF7 [4], the viability at 50 µM came out at 25.5%. In addition, in the test with MCF7 [5], the viability at 100 µM was 26%.

For `N#Cc1c(-c2ccc(Br)cc2)cn(-c2ccc(S(N)(=O)=O)cc2)c1NS(=O)(=O)c1ccccc1`, in the test with MCF7 [1], the IC50 was found to be 7.01 µM. Further, in the test on MCF7 [2], the viability at 10 µM stood at 27.2%. Besides, the inhibitory constant (Ki) at Carbonic anhydrase 9 amounted to 0.849 µM. Moreover, in the test with MCF7 [3], the viability at 25 µM came out at 29%. In addition, in the test on MCF7 [4], the viability at 50 µM is 20.2%. In addition, the viability at 100 µM in the test with MCF7 [5] was determined as 23.2%.

The compound `C/C(S)=N/c1c(C#N)c(-c2ccc(Br)cc2)cn1-c1ccc(S(N)(=O)=O)cc1` gave a concentration for half-maximal inhibition (IC50) with MCF7 [1] of 8.11 µM. Besides, the viability at 10 µM in the test with MCF7 [2] stood at 33%. The Ki at Carbonic anhydrase 9 amounted to 0.006 µM. Besides, in the test on MCF7 [3], the viability at 25 µM was found to be 31.2%. In addition, in the test on MCF7 [4], the viability at 50 µM came out at 30%. Besides, in the test on MCF7 [5], the viability at 100 µM was determined as 29.9%.

In the test with MCF7 [1], `NS(=O)(=O)c1ccc(-n2cc(-c3ccc(Br)cc3)c3c(=O)n(C(=O)c4ccccc4)c(-c4ccccc4)nc32)cc1` displayed an IC50 of 8.11 µM. Moreover, the Ki on Carbonic anhydrase 1 was > 10 µM; on Carbonic anhydrase 9 it was 0.0065 µM. For the same compound, the viability at 10 µM in the test on MCF7 [2] came to 36.6%. Besides, the viability at 25 µM with MCF7 [3] stood at 31.8%. For the same compound, the viability at 50 µM in the test on MCF7 [4] worked out at 28.4%. Further, the viability at 100 µM in the test with MCF7 [5] was determined as 26.8%.

`N#Cc1c(-c2ccc(Br)cc2)cn(-c2ccc(S(N)(=O)=O)cc2)c1NC(=S)Nc1ccc(Br)cc1` gave an IC50 with MCF7 [1] of 8.15 µM. In the test with MCF7 [2], the viability at 10 µM came to 29.8%. In the test on MCF7 [3], the viability at 25 µM worked out at 28%. For the same compound, the viability at 50 µM with MCF7 [4] stood at 27.7%. Also, the viability at 100 µM in the test with MCF7 [5] came out at 29%.

Consider `N#Cc1c(-c2ccc(Br)cc2)cn(-c2ccc(S(N)(=O)=O)cc2)c1NC(=O)c1ccc(Br)cc1`, for which 7.56 µM corresponded to half-maximal inhibition with MCF7 [1] (IC50). Also, the viability at 10 µM in the test on MCF7 [2] was 35.8%. In the test on MCF7 [3], the viability at 25 µM was determined as 32.7%. The viability at 50 µM in the test on MCF7 [4] was 24.9%. Besides, the viability at 100 µM in the test with MCF7 [5] is 25.4%.

Take `Cc1ccc(-n2c(=S)[nH]c3c(c(-c4ccc(Br)cc4)cn3-c3ccc(S(N)(=O)=O)cc3)c2=N)cc1`: in the test on MCF7 [1], half-maximal inhibition (IC50) was put at 6.46 µM. In addition, in the test on MCF7 [2], the viability at 10 µM worked out at 25%. Also, in the test on MCF7 [3], the viability at 25 µM is 24.2%. Also, in the test on MCF7 [4], the viability at 50 µM is 22.9%. Further, the viability at 100 µM with MCF7 [5] was determined as 24.5%.

Compound `Cc1ccc(S(=O)(=O)Nc2c(C#N)c(-c3ccc(Br)cc3)cn2-c2ccc(S(N)(=O)=O)cc2)cc1` had a half-inhibitory concentration (IC50) with MCF7 [1] of 7.56 µM. For the same compound, in the test on MCF7 [2], the viability at 10 µM turned out to be 32.4%. The inhibition constant (Ki) on Carbonic anhydrase 9 amounted to 0.171 µM. Also, in the test on MCF7 [3], the viability at 25 µM is 27.1%. In addition, the viability at 50 µM with MCF7 [4] was determined as 22.2%. For the same compound, the viability at 100 µM with MCF7 [5] worked out at 21.4%.

`NS(=O)(=O)c1ccc(-n2cc(-c3ccc(Br)cc3)c3c(=S)[nH]c(=S)[nH]c32)cc1` showed an IC50 in the test on MCF7 [1] of 7.56 µM. In addition, the viability at 10 µM in the test on MCF7 [2] worked out at 33.7%. Moreover, on Carbonic anhydrase 9, the Ki came to 0.0071 µM. Also, the viability at 25 µM in the test on MCF7 [3] stood at 29.4%. For the same compound, in the test on MCF7 [4], the viability at 50 µM is 21.9%. In addition, the viability at 100 µM in the test with MCF7 [5] came out at 22.5%.

In the test with MCF7 [1], `COc1ccc(NC(=S)Nc2c(C#N)c(-c3ccc(Br)cc3)cn2-c2ccc(S(N)(=O)=O)cc2)cc1` returned a 50% inhibitory concentration (IC50) of 7.01 µM. In addition, in the test on MCF7 [2], the viability at 10 µM is 26.2%. Moreover, in the test on MCF7 [3], the viability at 25 µM stood at 26.3%. The viability at 50 µM in the test with MCF7 [4] is 24.9%. The viability at 100 µM in the test on MCF7 [5] amounted to 21.7%.

`Cc1nc(S)c2c(-c3ccc(Br)cc3)cn(-c3ccc(S(N)(=O)=O)cc3)c2n1` yielded a concentration for half-maximal inhibition (IC50) in the test on MCF7 [1] of 6.74 µM. The viability at 10 µM in the test with MCF7 [2] was determined as 23.6%. For the same compound, the inhibition constant Ki on Carbonic anhydrase 9 was 0.0054 µM. Besides, in the test with MCF7 [3], the viability at 25 µM was found to be 21.8%. The viability at 50 µM in the test with MCF7 [4] turned out to be 19.8%. The viability at 100 µM in the test on MCF7 [5] was determined as 23.1%.

`N#Cc1c(-c2ccc(Br)cc2)cn(-c2ccc(S(N)(=O)=O)cc2)c1N` showed an IC50 in the test on MCF7 [1] of 7.56 µM.

`Nc1nc(=O)[nH]c2c1c(-c1ccc(Br)cc1)cn2-c1ccc(S(N)(=O)=O)cc1`: the concentration for half-maximal inhibition (IC50) with MCF7 [1] stood at 6.74 µM. In the test with MCF7 [2], the viability at 10 µM amounted to 27%. The Ki at Carbonic anhydrase 9 stood at 0.0244 µM. Moreover, the viability at 25 µM in the test with MCF7 [3] is 27.6%. Also, the viability at 50 µM with MCF7 [4] worked out at 20.3%. The viability at 100 µM with MCF7 [5] stood at 23.8%.

In turn, `NS(=O)(=O)c1ccc(-n2cc(-c3ccc(Br)cc3)c3c(=O)n(C(=O)c4ccc(Cl)cc4)c(-c4ccc(Cl)cc4)nc32)cc1` returned a concentration for half-maximal inhibition (IC50) in the test on MCF7 [1] of 13.1 µM. Besides, the results for the inhibition constant (Ki) at Carbonic anhydrase 1, at Carbonic anhydrase 9 and at Carbonic anhydrase 2 were > 10 µM, 0.488 µM and > 10 µM, respectively. Further, in the test on MCF7 [2], the viability at 10 µM is 54.9%. In addition, the viability at 25 µM with MCF7 [3] was 29.3%. In addition, the viability at 50 µM in the test on MCF7 [4] was determined as 20.1%. Also, the viability at 100 µM with MCF7 [5] came to 29.5%.

Compound `N#Cc1c(-c2ccc(Br)cc2)cn(-c2ccc(S(N)(=O)=O)cc2)c1NC(=S)Nc1ccccc1` displayed a concentration for half-maximal inhibition (IC50) in the test with MCF7 [1] of 7.29 µM. The viability at 10 µM in the test on MCF7 [2] turned out to be 30.8%. For the same compound, the Ki on Carbonic anhydrase 9 was 0.0624 µM. Also, the viability at 25 µM with MCF7 [3] came out at 23.5%. Besides, the viability at 50 µM in the test with MCF7 [4] came to 22.7%. Also, in the test on MCF7 [5], the viability at 100 µM is 21.7%.
